The structures appear in SMILES notation.

For the assay, the system named is Lewis lung carcinoma cell line. Kind of assay: Compound injected intraperitoneally for 8 days and was tested for mean of increased life span in female BDF mice injected intravenously with 3LL Lewis Lung adenocarcinoma into lateral tail vein before 2 days. The class given is functional, Mus musculus. The procedure, abridged:
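Female BDF1 mice (18–20 g) given 6×10^5 log-phase 3LL cells in 0.2 mL RPMI 1640 by lateral tail vein. Drug suspended in DMSO/saline buffered to pH 7.4, dosed ip once daily on days 2–9 (8 treatments); screening dose 50 mg/kg. Mice monitored daily for survival; ILS (%) = (MST treated/MST vehicle control ×100) − 100; significance by Armitage trend test.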
On to `Cc1cc(C)c2nc(NC(=O)c3csc(N=C(N)N)n3)sc2c1`, for which the ILS was found to be 64.

Consider `CCc1cc(C#N)cc2sc(NC(=O)c3csc(N=C(N)N)n3)nc12.Cl`, for which the ILS came out at 38.

The compound `Cc1cccc2sc(NC(=O)c3csc(N=C(N)N)n3)nc12.Cl` yielded an ILS of 44.

`N=C(N)Nc1nc(C(=O)Nc2nc3ccc(F)cc3s2)cs1` had an ILS of 38.8.

As to `COc1cc([N+](=O)[O-])cc2sc(NC(=O)c3csc(N=C(N)N)n3)nc12`, the ILS is 20.

`N=C(N)Nc1nc(C(=O)Nc2nc3c([N+](=O)[O-])cccc3s2)cs1` had an ILS of 30.

In turn, `COc1ccc2sc(NC(=O)c3csc(N=C(N)N)n3)nc2c1C` had an ILS of 57.

`CCc1ccc2nc(NC(=O)c3csc(N=C(N)N)n3)sc2c1.Cl` returned an ILS of 33.

Consider `Cl.N=C(N)Nc1nc(C(=O)Nc2nc3cc(F)cc(F)c3s2)cs1`, for which the ILS turned out to be 22.

Compound `Cc1ccc2nc(NC(=O)c3csc(N=C(N)N)n3)sc2c1` had an ILS of 37.3.

`Cl.N=C(N)Nc1nc(C(=O)Nc2nc3ccc([N+](=O)[O-])cc3s2)cs1` had an ILS of 51.7.

Take `CCCc1ccc2nc(NC(=O)c3csc(N=C(N)N)n3)sc2c1.Cl`: the ILS came out at 21.5.

Consider `COc1cccc2sc(NC(=O)c3csc(N=C(N)N)n3)nc12.Cl`, for which the ILS came out at 45.

`Cc1c(Cl)ccc2sc(NC(=O)c3csc(N=C(N)N)n3)nc12.Cl`: the ILS stood at 73.

The compound `COc1ccc(Cl)c2sc(NC(=O)c3csc(N=C(N)N)n3)nc12` yielded an ILS of 69.

Compound `N=C(N)Nc1nc(C(=O)Nc2nc3cc(Cl)c(Cl)cc3s2)cs1` returned an ILS of 71.

`CCOc1ccc(F)c2sc(NC(=O)c3csc(N=C(N)N)n3)nc12` gave an ILS of 53.

On to `Cl.N=C(N)Nc1nc(C(=O)Nc2nc3cc(O)ccc3s2)cs1`, for which the ILS was determined as 10.

Turning to `Cl.N=C(N)Nc1nc(C(=O)Nc2nc3ccccc3s2)cs1`, the ILS was determined as 15.

In the case of `N=C(N)Nc1nc(C(=O)Nc2nc3c(F)ccc(F)c3s2)cs1`, the ILS is on record as 26.

Compound `CC(C)c1ccc2nc(NC(=O)c3csc(N=C(N)N)n3)sc2c1` came in with an ILS of 38.

For the compound `CCOc1ccc2nc(NC(=O)c3csc(N=C(N)N)n3)sc2c1`, the ILS was 6.

`CCCCOc1ccc2nc(NC(=O)c3csc(N=C(N)N)n3)sc2c1.Cl` returned an ILS of 59.

Turning to `COc1ccc(C(F)(F)F)c2sc(NC(=O)c3csc(N=C(N)N)n3)nc12`, the ILS worked out at 17.

Consider `Cl.N=C(N)Nc1nc(C(=O)Nc2nc3c(O)cccc3s2)cs1`, for which the ILS was 14.

In the case of `Cl.N#Cc1ccc2nc(NC(=O)c3csc(NC(=N)N)n3)sc2c1`, the ILS came out at 53.

Consider `Cc1cc(C(F)(F)F)cc2sc(NC(=O)c3csc(N=C(N)N)n3)nc12`, for which the ILS stood at 19.

For `N=C(N)Nc1nc(C(=O)Nc2nc3cc(F)c(F)cc3s2)cs1`, the ILS is reported as 62.

The compound `CCCCOc1ccc2sc(NC(=O)c3csc(N=C(N)N)n3)nc2c1.Cl` had an ILS of 34.5.

In turn, `Cl.N=C(N)Nc1nc(C(=O)Nc2nc3cccc(-c4ccccc4)c3s2)cs1` displayed an ILS of 49.

Consider `N=C(N)Nc1nc(C(=O)Nc2nc3cc(Cl)c(F)cc3s2)cs1`, for which the ILS turned out to be 41.

In turn, `CSc1ccc2nc(NC(=O)c3csc(N=C(N)N)n3)sc2c1` yielded an ILS of 25.5.

In the case of `Cc1cc2nc(NC(=O)c3csc(N=C(N)N)n3)sc2cc1C.Cl`, the ILS is given as 18.

As for `CS(=O)(=O)c1ccc2sc(NC(=O)c3csc(N=C(N)N)n3)nc2c1`, the ILS was 1.

For the compound `Cl.N=C(N)Nc1nc(C(=O)Nc2nc3ccc(Cl)c(C(F)(F)F)c3s2)cs1`, the ILS amounted to 69.

`Cl.N=C(N)Nc1nc(C(=O)Nc2nc3ccc(S(N)(=O)=O)cc3s2)cs1`: the ILS is recorded as 1.

Compound `CCOc1ccc(Cl)c2sc(NC(=O)c3csc(N=C(N)N)n3)nc12` had an ILS of 75.

As for `Cc1c(F)ccc2sc(NC(=O)c3csc(N=C(N)N)n3)nc12.Cl`, the ILS amounted to 62.

The compound `CCCCCS(=O)(=O)c1ccc2nc(NC(=O)c3csc(N=C(N)N)n3)sc2c1` had an ILS of 30.

The compound `N=C(N)Nc1nc(C(=O)Nc2nc3c(Cl)cccc3s2)cs1` gave an ILS of 18.

On to `COc1cc2nc(NC(=O)c3csc(N=C(N)N)n3)sc2cc1Cl`, for which the ILS is given as 21.

In the case of `Cl.N=C(N)Nc1nc(C(=O)Nc2nc3cc([N+](=O)[O-])ccc3s2)cs1`, the ILS is recorded as 57.

`CCOc1ccc2sc(NC(=O)c3csc(N=C(N)N)n3)nc2c1.Cl` showed an ILS of 44.

Compound `COc1cc2nc(NC(=O)c3csc(N=C(N)N)n3)sc2cc1OC` returned an ILS of 5.

As for `N=C(N)Nc1nc(C(=O)Nc2nc3c(F)cccc3s2)cs1`, the ILS is 38.

In the case of `N=C(N)Nc1nc(C(=O)Nc2nc3cc(F)c(Cl)cc3s2)cs1`, the ILS turned out to be 75.

Turning to `N=C(N)Nc1nc(C(=O)Nc2nc3ccc(C(N)=O)cc3s2)cs1`, the ILS was determined as 1.

Take `CC(C)(C)c1ccc2nc(NC(=O)c3csc(N=C(N)N)n3)sc2c1.Cl`: the ILS is listed as 61.

`N=C(N)Nc1nc(C(=O)Nc2nc3ccc(-c4ccccc4)cc3s2)cs1` gave an ILS of 67.

Compound `N=C(N)Nc1nc(C(=O)Nc2nc3cccc(C(F)(F)F)c3s2)cs1` came in with an ILS of 35.

Regarding `CSc1ccc2sc(NC(=O)c3csc(N=C(N)N)n3)nc2c1.Cl`, the ILS is recorded as 1.

As for `Cl.N=C(N)Nc1nc(C(=O)Nc2nc3ccc(Cl)cc3s2)cs1`, the ILS is recorded as 58.

On to `Cc1cc(Cl)cc2sc(NC(=O)c3csc(N=C(N)N)n3)nc12`, for which the ILS was 15.

In the case of `CSc1cccc2sc(NC(=O)c3csc(N=C(N)N)n3)nc12.Cl`, the ILS is 9.

The compound `Cc1cc(F)cc2sc(NC(=O)c3csc(N=C(N)N)n3)nc12.Cl` showed an ILS of 29.

For `CC(C)c1cccc2sc(NC(=O)c3csc(N=C(N)N)n3)nc12.Cl`, the ILS is 24.

`CC(C)Oc1ccc2sc(NC(=O)c3csc(N=C(N)N)n3)nc2c1.Cl` gave an ILS of 23.

`N=C(N)Nc1nc(C(=O)Nc2nc3cc(Cl)c(C(N)=O)cc3s2)cs1` registered an ILS of 42.

For `COc1ccc2nc(NC(=O)c3csc(N=C(N)N)n3)sc2c1`, the ILS was 7.5.

Compound `N=C(N)Nc1nc(C(=O)Nc2nc3cc(F)c(O)cc3s2)cs1` showed an ILS of 23.

The compound `N=C(N)Nc1nc(C(=O)Nc2nc3cc(F)ccc3s2)cs1` displayed an ILS of 67.6.

In turn, `Cl.N=C(N)Nc1nc(C(=O)Nc2nc3cc(-c4ccccc4)ccc3s2)cs1` showed an ILS of 18.

`Cc1ccc(F)c2sc(NC(=O)c3csc(N=C(N)N)n3)nc12.Cl` came in with an ILS of 53.

The values above are taken from ChEMBL document CHEMBL1125822, “Quantitative structure-activity relationships of antitumor guanidinothiazolecarboxamides with survival enhancement for therapy in the 3LL Lewis lung carcinoma model” (1991).
